Experiments:
[1] = biological target: T1, Polyunsaturated fatty acid 5-lipoxygenase (Homo sapiens, UniProt P09917); test: Inhibition of Human 5-lipoxygenase
T1 sequence (P09917 whole entry): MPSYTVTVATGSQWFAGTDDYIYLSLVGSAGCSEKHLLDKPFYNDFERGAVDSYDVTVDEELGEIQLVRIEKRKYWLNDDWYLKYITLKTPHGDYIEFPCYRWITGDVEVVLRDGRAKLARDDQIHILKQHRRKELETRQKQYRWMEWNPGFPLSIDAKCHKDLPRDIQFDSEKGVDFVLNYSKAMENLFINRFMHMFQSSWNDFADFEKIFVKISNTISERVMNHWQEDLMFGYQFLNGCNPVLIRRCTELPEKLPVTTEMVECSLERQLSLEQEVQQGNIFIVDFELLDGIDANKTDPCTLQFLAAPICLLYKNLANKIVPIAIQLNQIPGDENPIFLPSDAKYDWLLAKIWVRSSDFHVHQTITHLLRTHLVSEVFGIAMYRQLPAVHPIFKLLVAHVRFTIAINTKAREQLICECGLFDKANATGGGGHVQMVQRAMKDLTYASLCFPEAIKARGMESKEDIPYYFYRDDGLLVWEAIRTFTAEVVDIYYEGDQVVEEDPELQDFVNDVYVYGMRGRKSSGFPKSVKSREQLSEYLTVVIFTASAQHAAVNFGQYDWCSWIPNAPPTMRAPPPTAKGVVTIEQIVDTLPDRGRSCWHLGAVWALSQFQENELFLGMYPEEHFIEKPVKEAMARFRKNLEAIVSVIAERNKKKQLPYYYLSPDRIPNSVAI
Outline: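 Enzyme source is the 100000g supernatant (S100) of insect cells overexpressing human 5-LO. Activity followed spectrophotometrically as 5-HPETE production. IC50 is the mean of at least two independent determinations unless the value came from a single titration.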

Rattus norvegicus = test: Compound was tested for the inhibition of dyspnea in hyperreactive rats dosed at 5 mg/kg po; assay type: functional; conditions: for inhibition in vivo at 5 mg/kg: Rattus norvegicus, po
Outline: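 Inbred hyperreactive rats (n = 6) pretreated with methysergide 3 μg/kg iv. Sodium salt given po in 1% or 0.5% methocel 2 h before ovalbumin antigen challenge. Read-out is percent inhibition of dyspnea duration versus litter mate-matched vehicle-treated controls.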

[2] = Bioavailability in rat; assay type: ADME, organism-based; conditions: in vivo
Outline: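 Rats dosed with sodium salts, 20 mg/kg po in 1% methocel and 5 mg/kg iv in PEG 200 (n = 2); plasma profiles collected over 0–6 h. Bioavailability calculated as AUC_po/4 × AUC_iv.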

[3] = biological target: T2, Arachidonate 5-lipoxygenase-activating protein (Homo sapiens, UniProt P20292); test: Inhibition of 5-lipoxygenase activating protein using human leukocyte membrane preparations
T2 sequence (P20292 whole entry): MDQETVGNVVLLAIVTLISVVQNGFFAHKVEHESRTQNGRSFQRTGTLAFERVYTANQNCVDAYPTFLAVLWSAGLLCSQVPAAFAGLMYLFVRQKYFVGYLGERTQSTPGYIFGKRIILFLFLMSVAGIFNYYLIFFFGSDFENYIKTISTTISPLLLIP
Outline: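 Binding assay on human leukocyte membrane preparations, measuring displacement of [¹²⁵I]-L-691,831 by drug. IC50 is the mean of at least two independent determinations unless the value came from a single titration.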

Row | SMILES | IC50 [1] [nM] | bioavailability [2] [%] | inhibition in vivo at 5 mg/kg (Rattus norvegicus) [%] | other results
1 | CC1Cc2c(OCc3ccc(-c4ccccc4)cn3)ccc3c2c(c(CCc2ccccc2C(=O)O)n3Cc2ccc(Cl)cc2)S1 (stereo not given) | 360 | – | – | –
2 | CC1Cc2c(OCc3ccc(-c4ccccc4)cn3)ccc3c2c(c(COc2ccccc2CC(=O)O)n3Cc2cccc(Cl)c2)S1 (stereo in doubt; (-)14b) | 10 | – | – | Inhibition (Rattus norvegicus; 5 mg/kg): 58%; F [2]: 32%
3 | CC1Cc2c(OCc3ccc4ccccc4n3)ccc3c2c(c(COc2ccccc2CC(=O)O)n3Cc2ccc(Cl)cc2)S1 (stereo not given) | 100 | – | – | IC50 [3]: 32 nM
4 | CC1Cc2c(OCc3ccc4ccccc4n3)ccc3c2c(c(CSc2ccccc2C(=O)O)n3Cc2ccc(Cl)cc2)S1 (stereo not given) | 70 | – | – | IC50 [3]: 72 nM
5 | CC1Cc2c(OCc3ccc(-c4ccccc4)cn3)ccc3c2c(c(CCSc2ccccc2C(=O)O)n3Cc2ccc(Cl)cc2)S1 (stereo not given) | 30 | 10 | – | –
6 | CC1Cc2c(OCc3ccc(-c4ccccc4)cn3)ccc3c2c(c(CCOc2ccccc2CC(=O)O)n3Cc2ccc(Cl)cc2)S1 (stereo not given) | 60 | 15 | 47 | –
7 | CC(C)(C)Sc1c(CC(C)(C)C(=O)O)n(Cc2ccc(Cl)cc2)c2ccc(OCc3ccc4ccccc4n3)cc12 [QUIFLAPON] | > 10000 | – | – | IC50 [3]: 1.6 nM
8 | CC(C)c1ccc2c(c1)c(SC(C)(C)C)c(CC(C)(C)C(=O)O)n2Cc1ccc(Cl)cc1 | > 10 | – | – | –
9 | CC1Cc2c(OCc3ccc(-c4ccccc4)cn3)ccc3c2c(c(CCOc2ccccc2CC(=O)O)n3Cc2cccc(Cl)c2)S1 (stereo not given) | 40 | – | – | –
10 | CC1Cc2c(OCc3ccc(-c4ccccc4)cn3)ccc3c2c(c(COc2ccccc2CC(=O)O)n3Cc2cccc(Cl)c2)S1 (stereo in doubt; (+)14b) | 95 | – | – | –
11 | CCC(OCCc1c2c3c(c(OCc4ccc(-c5ccccc5)cn4)ccc3n1Cc1ccc(Cl)cc1)CC(C)S2)C(=O)O (stereo not given) | – | – | 50 | –
12 | CC1Cc2c(OCc3ccccn3)ccc3c2c(c(CSc2ccccc2C(=O)O)n3Cc2ccc(Cl)cc2)S1 (stereo not given) | 55 | – | – | IC50 [3]: 760 nM
13 | CC1Cc2c(OCc3ccc(-c4ccccc4)cn3)ccc3c2c(c(COc2ccccc2CC(=O)O)n3Cc2cccc(Cl)c2)S1 (stereo in doubt; 14b) | 18 | – | 74 | F [2]: 11%
14 | CC1Cc2c(OCc3ccc(-c4ccccc4)cn3)ccc3c2c(c(COCc2ccccc2C(=O)O)n3Cc2ccc(Cl)cc2)S1 (stereo not given) | 62 | – | – | –
15 | CC1Cc2c(OCc3ccc(-c4ccccc4)cn3)ccc3c2c(c(CSc2ccccc2C(=O)O)n3Cc2ccc(Cl)cc2)S1 (stereo not given) | 30 | < 5 | – | –
16 | CC1Cc2c(OCc3ccc(-c4ccccc4)cn3)ccc3c2c(c(CCOc2ccccc2CC(=O)O)n3Cc2ccc(F)cc2)S1 (stereo not given) | 60 | 4 | 36 | –
17 | CC1Cc2c(OCc3ccc(-c4ccccc4)cn3)ccc3c2c(c(CCOc2ccccc2CC(=O)O)n3Cc2cccc(F)c2)S1 (stereo not given) | 23 | 44 | 59 | –
18 | COc1ccc(COc2ccc3c4c2CC(C)Sc4c(CSc2ccccc2C(=O)O)n3Cc2ccc(Cl)cc2)nc1 (stereo not given) | 52 | – | – | IC50 [3]: 370 nM
19 | CC1Cc2c(OCc3cc4ccccc4cn3)ccc3c2c(c(CSc2ccccc2C(=O)O)n3Cc2ccc(Cl)cc2)S1 (stereo not given) | 175 | – | – | IC50 [3]: 2900 nM
20 | CC1Cc2c(OCc3ccc(-c4ccccc4)cn3)ccc3c2c(c(CCOc2cccc(C(=O)O)c2)n3Cc2ccc(Cl)cc2)S1 (stereo not given) | 170 | – | – | –
21 | CC1Cc2c(OCc3ccc(-c4ccccc4)cn3)ccc3c2c(c(CCOc2ccc(Cl)cc2C(=O)O)n3Cc2ccc(Cl)cc2)S1 (stereo not given) | 130 | – | – | –
22 | CC1Cc2c(OCc3ccc(-c4ccccc4)cn3)ccc3c2c(c(COc2ccccc2CC(=O)O)n3Cc2ccc(Cl)cc2)S1 (stereo not given) | 26 | 35 | 27 | –
23 | CC1Cc2c(OCc3ccc(-c4ccccc4)cn3)ccc3c2c(c(CCOc2ccccc2C(=O)O)n3Cc2ccc(Cl)cc2)S1 (stereo not given) | 60 | 37 | 42 | –
